What was measured:
[1] = Clearance in pooled rat liver microsomes at 1 uM in presence of NADPH by LC-MS/MS method; type: ADME, microsome; conditions: read-out: CLH
[2] = Clearance in pooled human liver microsomes at 1 uM in presence of NADPH by LC-MS/MS method; type: ADME, microsome; conditions: read-out: CLH
[3] = Apparent permeability in MDCK vector control cells at 5 uM; conditions: dog
[4] = target: Sodium channel protein type 9 subunit alpha (Rattus norvegicus, UniProt O08562); assay: Inhibition of rat NaV1.7 by cell based whole cell voltage clamp method
Outline: (§1)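 PatchXpress electrophysiology was run with a protocol giving about 20% channel inactivation. At least four concentrations at half-log spacing were applied one at a time, with washout, current recovery and holding voltage reset between each. Data were pooled from at least 10 cells, with 2–3 points per concentration, and fitted with a 4-parameter Hill curve to give one IC50.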

[5] = target: Sodium channel protein type 5 subunit alpha (Homo sapiens, UniProt Q14524); assay: Inhibition of human NaV1.5 expressed in […] cells at holding potential of -125 mV with test potentials to -10 mV by whole cell voltage clamp method; type: cell-based
Chain of Sodium channel protein type 5 subunit alpha (Q14524 whole entry): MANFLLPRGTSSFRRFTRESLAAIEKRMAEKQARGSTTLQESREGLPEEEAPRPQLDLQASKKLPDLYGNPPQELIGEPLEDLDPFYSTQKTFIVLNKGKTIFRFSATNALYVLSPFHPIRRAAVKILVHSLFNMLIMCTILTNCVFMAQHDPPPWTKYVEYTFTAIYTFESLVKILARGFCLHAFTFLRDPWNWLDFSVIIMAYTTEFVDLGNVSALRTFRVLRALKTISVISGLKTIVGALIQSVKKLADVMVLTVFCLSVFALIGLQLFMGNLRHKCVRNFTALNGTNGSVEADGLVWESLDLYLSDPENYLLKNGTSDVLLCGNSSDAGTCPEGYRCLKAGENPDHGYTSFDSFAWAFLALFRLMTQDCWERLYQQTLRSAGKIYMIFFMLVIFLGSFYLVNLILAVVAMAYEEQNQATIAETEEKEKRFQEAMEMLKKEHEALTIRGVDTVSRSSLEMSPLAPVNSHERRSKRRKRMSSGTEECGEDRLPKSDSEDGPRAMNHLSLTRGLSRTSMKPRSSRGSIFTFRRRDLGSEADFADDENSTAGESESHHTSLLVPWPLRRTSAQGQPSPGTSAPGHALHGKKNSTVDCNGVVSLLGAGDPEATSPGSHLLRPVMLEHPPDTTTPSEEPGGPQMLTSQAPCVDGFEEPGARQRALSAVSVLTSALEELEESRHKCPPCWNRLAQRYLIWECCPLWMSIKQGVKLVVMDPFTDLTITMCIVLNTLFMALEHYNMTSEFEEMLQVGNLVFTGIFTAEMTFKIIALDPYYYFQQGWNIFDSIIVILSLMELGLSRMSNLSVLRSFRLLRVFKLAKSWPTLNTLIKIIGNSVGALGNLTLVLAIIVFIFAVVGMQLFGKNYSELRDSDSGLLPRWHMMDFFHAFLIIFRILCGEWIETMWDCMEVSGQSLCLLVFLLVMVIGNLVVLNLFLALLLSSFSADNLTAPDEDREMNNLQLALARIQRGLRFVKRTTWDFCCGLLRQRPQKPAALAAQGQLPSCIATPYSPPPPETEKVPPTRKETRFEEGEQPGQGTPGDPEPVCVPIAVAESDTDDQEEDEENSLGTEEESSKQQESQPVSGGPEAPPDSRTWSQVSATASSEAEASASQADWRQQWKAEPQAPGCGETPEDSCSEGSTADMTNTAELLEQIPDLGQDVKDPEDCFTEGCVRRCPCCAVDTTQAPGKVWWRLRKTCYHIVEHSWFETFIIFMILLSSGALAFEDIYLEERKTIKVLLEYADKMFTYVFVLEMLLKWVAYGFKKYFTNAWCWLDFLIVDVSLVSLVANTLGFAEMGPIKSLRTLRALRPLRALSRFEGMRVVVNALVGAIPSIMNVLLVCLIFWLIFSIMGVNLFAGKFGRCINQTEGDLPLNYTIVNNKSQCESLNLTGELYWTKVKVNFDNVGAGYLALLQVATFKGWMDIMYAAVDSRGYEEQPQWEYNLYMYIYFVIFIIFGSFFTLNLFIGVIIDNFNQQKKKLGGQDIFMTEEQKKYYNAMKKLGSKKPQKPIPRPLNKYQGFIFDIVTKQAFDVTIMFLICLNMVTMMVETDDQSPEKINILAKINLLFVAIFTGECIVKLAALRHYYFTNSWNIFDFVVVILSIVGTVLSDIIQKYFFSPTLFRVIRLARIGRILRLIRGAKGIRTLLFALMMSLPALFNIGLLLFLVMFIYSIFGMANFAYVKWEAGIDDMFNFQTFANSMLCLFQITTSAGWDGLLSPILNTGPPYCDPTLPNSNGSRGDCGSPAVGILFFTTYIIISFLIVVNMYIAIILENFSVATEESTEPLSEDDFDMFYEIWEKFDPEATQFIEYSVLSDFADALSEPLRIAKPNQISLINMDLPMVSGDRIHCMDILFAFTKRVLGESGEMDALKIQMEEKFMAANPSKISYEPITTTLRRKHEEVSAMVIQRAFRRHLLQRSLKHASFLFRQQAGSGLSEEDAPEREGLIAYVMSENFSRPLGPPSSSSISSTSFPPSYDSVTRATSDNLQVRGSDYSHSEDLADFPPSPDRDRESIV

[6] = target: Sodium channel protein type 9 subunit alpha (Mus musculus, UniProt Q62205); assay: Inhibition of mouse NaV1.7 by whole cell voltage clamp method; outline: as §1
Homo sapiens = organism: Homo sapiens; assay: Selectivity index, ratio of IC50 for human NaV1.5 expressed in […] cells to IC50 for human NaV1.7 expressed in HEK293 cells; type: cell-based
Rattus norvegicus = assay: Unbound clearance in rat at 0.5 mg/kg, iv by LC-MS/MS method; type: ADME, organism-based; conditions: in vivo
Outline: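 Male rats given 0.5 mg/kg intravenously as a solution in DMSO. Unbound clearance was calculated as rat clearance divided by unbound fraction, with unbound fraction determined by equilibrium dialysis.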

[7] = Clearance in rat at 0.5 mg/kg, iv by LC-MS/MS method; type: ADME, organism-based; conditions: in vivo
Outline: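 Male rats got 0.5 mg/kg IV as a DMSO solution. Unbound clearance was taken as rat clearance divided by the unbound fraction from equilibrium dialysis.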

[8] = target: T1, Sodium channel protein type 9 subunit alpha (Homo sapiens, UniProt Q15858); assay: Inhibition of human NaV1.7 expressed in HEK293 cells at holding potential of -125 mV with test potentials to -10 mV by whole cell voltage clamp method; type: cell-based
T1 sequence (Q15858 whole entry): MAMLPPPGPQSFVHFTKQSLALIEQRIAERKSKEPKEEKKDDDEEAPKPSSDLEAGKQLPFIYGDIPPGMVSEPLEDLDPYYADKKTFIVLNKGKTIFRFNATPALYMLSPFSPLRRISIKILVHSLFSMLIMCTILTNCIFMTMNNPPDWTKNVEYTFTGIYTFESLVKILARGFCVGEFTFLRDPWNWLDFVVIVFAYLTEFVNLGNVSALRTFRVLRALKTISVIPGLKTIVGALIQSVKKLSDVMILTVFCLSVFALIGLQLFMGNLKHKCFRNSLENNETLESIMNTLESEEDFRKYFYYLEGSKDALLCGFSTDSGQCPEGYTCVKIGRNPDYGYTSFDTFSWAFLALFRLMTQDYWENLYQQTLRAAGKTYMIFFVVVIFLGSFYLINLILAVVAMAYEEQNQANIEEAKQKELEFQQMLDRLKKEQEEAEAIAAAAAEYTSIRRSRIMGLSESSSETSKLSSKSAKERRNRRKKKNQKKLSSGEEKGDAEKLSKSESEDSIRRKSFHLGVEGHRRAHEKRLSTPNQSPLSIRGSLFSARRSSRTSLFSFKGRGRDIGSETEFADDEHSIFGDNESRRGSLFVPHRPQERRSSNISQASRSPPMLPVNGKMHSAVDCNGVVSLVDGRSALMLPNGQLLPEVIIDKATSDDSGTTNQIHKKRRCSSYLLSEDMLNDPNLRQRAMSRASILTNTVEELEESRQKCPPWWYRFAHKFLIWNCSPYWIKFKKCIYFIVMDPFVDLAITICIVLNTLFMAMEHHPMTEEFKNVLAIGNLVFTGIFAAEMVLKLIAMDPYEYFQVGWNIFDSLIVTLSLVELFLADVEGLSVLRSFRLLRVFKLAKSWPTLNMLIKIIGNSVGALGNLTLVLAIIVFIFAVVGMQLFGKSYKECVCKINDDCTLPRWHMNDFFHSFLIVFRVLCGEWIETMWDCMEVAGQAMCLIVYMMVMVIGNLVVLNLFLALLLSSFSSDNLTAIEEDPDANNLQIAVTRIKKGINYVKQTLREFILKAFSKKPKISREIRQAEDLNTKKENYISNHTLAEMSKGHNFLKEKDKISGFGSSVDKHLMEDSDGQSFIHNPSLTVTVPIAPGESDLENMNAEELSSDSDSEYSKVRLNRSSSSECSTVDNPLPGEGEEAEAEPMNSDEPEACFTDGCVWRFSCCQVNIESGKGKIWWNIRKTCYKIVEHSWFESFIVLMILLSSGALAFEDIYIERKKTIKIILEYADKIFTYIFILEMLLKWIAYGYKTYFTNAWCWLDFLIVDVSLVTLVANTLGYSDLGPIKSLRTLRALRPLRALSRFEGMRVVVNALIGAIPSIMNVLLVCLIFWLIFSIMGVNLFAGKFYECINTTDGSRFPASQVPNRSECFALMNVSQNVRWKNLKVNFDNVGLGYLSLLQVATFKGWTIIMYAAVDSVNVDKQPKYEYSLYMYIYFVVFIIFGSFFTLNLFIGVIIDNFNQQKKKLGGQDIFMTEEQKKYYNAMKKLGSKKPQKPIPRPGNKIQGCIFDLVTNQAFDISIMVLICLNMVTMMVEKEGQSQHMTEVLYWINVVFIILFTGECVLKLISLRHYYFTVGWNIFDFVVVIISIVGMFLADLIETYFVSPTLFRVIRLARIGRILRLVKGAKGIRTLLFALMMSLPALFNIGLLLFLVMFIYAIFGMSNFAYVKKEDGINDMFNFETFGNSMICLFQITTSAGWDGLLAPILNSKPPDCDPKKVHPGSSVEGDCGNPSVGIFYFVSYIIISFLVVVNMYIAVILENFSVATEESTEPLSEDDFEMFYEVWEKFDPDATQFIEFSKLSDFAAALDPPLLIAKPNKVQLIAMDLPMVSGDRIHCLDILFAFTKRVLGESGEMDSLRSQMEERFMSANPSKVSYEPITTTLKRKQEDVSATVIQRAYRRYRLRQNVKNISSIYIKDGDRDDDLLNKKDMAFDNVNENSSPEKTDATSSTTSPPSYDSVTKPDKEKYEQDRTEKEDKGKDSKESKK

[9] = Inhibition of cynomolgus monkey NaV1.7 by whole cell voltage clamp method; conditions: Macaca fascicularis; outline: as §1
[10] = target: T1, Sodium channel protein type 9 subunit alpha; assay: Displacement of (P)-1-(30-chloro-2-fluoro-5,50-dimethoxy-[1,10biphenyl]-4-yl)-N-(isoxazol-3-yl)-2-oxo-1,2-dihydroquinoline-6-sulfonamide[50-methoxy-C3H3] from human NaV1.7 expressed in HEK293 cell membranes incubated for 1 hr by beta counting method
Outline: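 Human NaV1.7 radioligand displacement using the tritiated 5'-methoxy-labelled dihydroquinoline sulfonamide ligand, which binds the VSDIV pocket.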

[11] = Dissociation constant, pKa of the compound; type: physicochemical

With `N#Cc1cc(C(F)(F)F)ccc1N1CCOc2c1ccc(S(=O)(=O)Nc1nccs1)c2F` the microsomal CLint at 1 µM [1] was less than 14 µL/min/mg, the microsomal CLint at 1 µM [2] was less than 14 µL/min/mg and the Papp at 5 µM [3] was 38 ×10⁻⁶ cm/s. The IC50 [4] was 1700 nM and the IC50 [5] was 2100 nM.

With `O=S(=O)(Nc1ccncn1)c1ccc2c(-c3ccc(C(F)(F)F)cc3C3=CCNCC3)cccc2c1` the IC50 [6] was 4300 nM, the Ratio IC50 (Homo sapiens) was greater than 330 and the Papp at 5 µM [3] was 1.3 ×10⁻⁶ cm/s. It also gave a CL free (Rattus norvegicus) of 667 mL/min/kg, a clearance [7] of 28.3 mL/min/kg and an IC50 [4] greater than 30000 nM. The IC50 [8] was 90 nM, the IC50 [9] was 100 nM and the IC50 [5] was greater than 30000 nM.

`COc1ccccc1N1CCOc2cc(S(=O)(=O)Nc3nccs3)ccc21` showed a microsomal CLint at 1 µM [1] of 297 µL/min/mg, a Ratio IC50 (Homo sapiens) greater than 79 and a microsomal CLint at 1 µM [2] of 68 µL/min/mg. It also gave a Papp at 5 µM [3] of 28 ×10⁻⁶ cm/s, an IC50 [4] of 1600 nM and an IC50 [5] greater than 30000 nM.

In the case of `O=S(=O)(Nc1ccncn1)c1ccc2c(c1)OCCN2c1ccc(C(F)(F)F)cc1C1=CCNCC1`, the Ratio IC50 (Homo sapiens) is reported as 11, the Papp at 5 µM [3] is reported as 1 ×10⁻⁶ cm/s and the CL free (Rattus norvegicus) is reported as 233 mL/min/kg. It also gave a clearance [7] of 43.3 mL/min/kg, an IC50 [4] greater than 30000 nM and an IC50 [5] of 1500 nM.

For `N#Cc1cc(C(F)(F)F)ccc1N1CCOc2cc(S(=O)(=O)Nc3nccs3)cc(F)c21`, the microsomal CLint at 1 µM [1] was less than 14 µL/min/mg, the microsomal CLint at 1 µM [2] was less than 14 µL/min/mg and the Papp at 5 µM [3] was 26 ×10⁻⁶ cm/s. The IC50 [4] was 560 nM and the IC50 [5] was 650 nM.

`N#Cc1cc(C(F)(F)F)ccc1N1CCOc2cc(S(=O)(=O)Nc3nccs3)c(Cl)cc21` gave an IC50 [6] of 100 nM, a microsomal CLint at 1 µM [1] of 21 µL/min/mg and a microsomal CLint at 1 µM [2] of 22 µL/min/mg. The Papp at 5 µM [3] was 27 ×10⁻⁶ cm/s, the IC50 [10] was 20 nM and the IC50 [4] was 50 nM. It also gave an IC50 [8] of 390 nM, an IC50 [9] of 300 nM and an IC50 [5] of 610 nM.

`N#Cc1cc(C(F)(F)F)ccc1N1CCOc2cc(S(=O)(=O)Nc3ccncn3)ccc21` gave a microsomal CLint at 1 µM [1] of less than 14 µL/min/mg, a Ratio IC50 (Homo sapiens) of 10 and a microsomal CLint at 1 µM [2] of less than 14 µL/min/mg. For the same compound, the Papp at 5 µM [3] was 9.7 ×10⁻⁶ cm/s, the CL free (Rattus norvegicus) was 120 mL/min/kg and the clearance [7] was 2.83 mL/min/kg. For the same compound, the IC50 [4] was 3000 nM, the pKa [11] was 5.8 and the IC50 [5] was 4600 nM.

`Cn1nccc1-c1ccccc1Oc1ccc(S(=O)(=O)Nc2nccs2)cc1C#N` gave an IC50 [6] of 130 nM, an IC50 [4] of 4200 nM and an IC50 [9] of 20 nM.

`N#Cc1cc(C(F)(F)F)ccc1N1CCOc2cc(S(=O)(=O)Nc3ncco3)ccc21` showed a microsomal CLint at 1 µM [1] of less than 14 µL/min/mg, a microsomal CLint at 1 µM [2] of 15 µL/min/mg and a Papp at 5 µM [3] of 6.4 ×10⁻⁶ cm/s.

Compound `N#Cc1cc(C(F)(F)F)ccc1N1CCOc2cc(S(=O)(=O)Nc3ccno3)ccc21` has a microsomal CLint at 1 µM [1] of less than 14 µL/min/mg, a microsomal CLint at 1 µM [2] of 32 µL/min/mg and a Papp at 5 µM [3] of less than 1 ×10⁻⁶ cm/s.

With `N#Cc1cc(C(F)(F)F)ccc1N1CCOc2cc(S(=O)(=O)Nc3ncns3)ccc21` the microsomal CLint at 1 µM [1] was 34 µL/min/mg, the microsomal CLint at 1 µM [2] was less than 14 µL/min/mg and the Papp at 5 µM [3] was 1.6 ×10⁻⁶ cm/s. For the same compound, the CL free (Rattus norvegicus) was 1180 mL/min/kg, the clearance [7] was 10.7 mL/min/kg and the IC50 [10] was 21 nM. The IC50 [8] was 90 nM and the pKa [11] was 3.8.

`COc1cc(F)ccc1N1CCOc2cc(S(=O)(=O)Nc3nccs3)ccc21` gave a microsomal CLint at 1 µM [1] greater than 399 µL/min/mg, a Ratio IC50 (Homo sapiens) greater than 100 and a microsomal CLint at 1 µM [2] of 110 µL/min/mg. The Papp at 5 µM [3] was 36 ×10⁻⁶ cm/s, the IC50 [4] was 880 nM and the IC50 [8] was 280 nM. For the same compound, the IC50 [5] was greater than 30000 nM.

Compound `N#Cc1cc(C(F)(F)F)ccc1N1CCOc2cc(S(=O)(=O)Nc3cscn3)ccc21` has a microsomal CLint at 1 µM [1] of less than 14 µL/min/mg, a microsomal CLint at 1 µM [2] of 55 µL/min/mg and a Papp at 5 µM [3] of 39 ×10⁻⁶ cm/s.

In the case of `COc1cc(C(F)(F)F)ccc1N1CCOc2cc(S(=O)(=O)Nc3nccs3)ccc21`, the microsomal CLint at 1 µM [1] is reported as 53 µL/min/mg, the microsomal CLint at 1 µM [2] is reported as 30 µL/min/mg and the CL free (Rattus norvegicus) is reported as 667 mL/min/kg. The IC50 [4] was 390 nM.

In the case of `N#Cc1cc(C(F)(F)F)ccc1N1CCOc2cc(S(=O)(=O)Nc3nccs3)ccc21`, the microsomal CLint at 1 µM [1] is reported as less than 14 µL/min/mg, the Ratio IC50 (Homo sapiens) is reported as 8 and the microsomal CLint at 1 µM [2] is reported as less than 14 µL/min/mg. It also gave a Papp at 5 µM [3] of 22 ×10⁻⁶ cm/s, a CL free (Rattus norvegicus) of 517 mL/min/kg and a clearance [7] of 5.5 mL/min/kg. The IC50 [4] was 1100 nM, the pKa [11] was 7 and the IC50 [5] was 1500 nM.

`COc1cc(C#N)ccc1N1CCOc2cc(S(=O)(=O)Nc3nccs3)ccc21` gave a microsomal CLint at 1 µM [1] of 22 µL/min/mg, a Ratio IC50 (Homo sapiens) of 56 and a microsomal CLint at 1 µM [2] of 36 µL/min/mg. It also gave a Papp at 5 µM [3] of 20 ×10⁻⁶ cm/s, a CL free (Rattus norvegicus) of 883 mL/min/kg and a clearance [7] of 14 mL/min/kg. For the same compound, the IC50 [4] was 850 nM, the IC50 [8] was 250 nM and the IC50 [5] was 14000 nM.

From ChEMBL document CHEMBL4052683, “The discovery of benzoxazine sulfonamide inhibitors of NaV1.7: Tools that bridge efficacy and target engagement” (Bioorg Med Chem Lett, 2017)
